According to ChEMBL document CHEMBL4321819, “Simple Structural Modifications Converting a Bona fide MDM2 PROTAC Degrader into a Molecular Glue Molecule: A Cautionary Tale in the Design of PROTAC Degraders” (J Med Chem, 2019):
pIC50: −log10 of the molar value. The source made the active and inactive calls. The rule behind the calls is not given here.

Columns and labels:
RS4-11 [1] = assay: Antiproliferative activity against human RS4:11 cells expressing wild type p53 assessed as cell growth inhibition without interaction with cereblon after 4 days by WST-8 assay; assay type: functional, cell-based; details: RS4-11, 96 h
Procedure, shortened: (§1)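 Leukemia cells seeded at 10000–20000 cells/well, breast cancer lines at 5000–10000 cells/well. Serially diluted compound added, then 4 days at 37 °C, 5% CO2. Growth read with WST-8 reagent after at least 1 h, absorbance at 450 nm. RS4;11, MOLM-13 and breast lines were grown in RPMI 1640; MV-4-11 and HL-60 in IMDM; all with 10% FBS. Mean ± SE, at least three independent experiments.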

MDA-MB-468 [2] = assay: Antiproliferative activity against human MDA-MB-468 cells assessed as cell growth inhibition after 4 days in presence of control siRNA for 2 days followed by compound treatment by WST-8 assay; assay type: functional, cell-based
Procedure, shortened: (§2)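 MDA-MB-231 or MDA-MB-468 cells transfected for 2 days using Lipofectamine RNAiMAX with MDM2 siRNA, one of two CRBN siRNAs, or non-targeting control siRNA. Compound then added and growth read by WST-8 at 450 nm.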

[3] = target: T1, E3 ubiquitin-protein ligase Mdm2 (Homo sapiens, UniProt Q00987); assay: Displacement of PMDM6-F fluorescent probe from human recombinant His-tagged MDM2 (1 to 118 residues) after 15 mins by fluorescence polarization assay
Procedure, shortened: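 Recombinant human His-tagged MDM2 (residues 1–118) with a FAM-labelled p53-based peptide as fluorescent probe; competitive fluorescence-polarization binding. Mean ± standard error from at least three independent experiments.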
Target sequence in this assay (Q00987 whole entry, the tested form may be a part): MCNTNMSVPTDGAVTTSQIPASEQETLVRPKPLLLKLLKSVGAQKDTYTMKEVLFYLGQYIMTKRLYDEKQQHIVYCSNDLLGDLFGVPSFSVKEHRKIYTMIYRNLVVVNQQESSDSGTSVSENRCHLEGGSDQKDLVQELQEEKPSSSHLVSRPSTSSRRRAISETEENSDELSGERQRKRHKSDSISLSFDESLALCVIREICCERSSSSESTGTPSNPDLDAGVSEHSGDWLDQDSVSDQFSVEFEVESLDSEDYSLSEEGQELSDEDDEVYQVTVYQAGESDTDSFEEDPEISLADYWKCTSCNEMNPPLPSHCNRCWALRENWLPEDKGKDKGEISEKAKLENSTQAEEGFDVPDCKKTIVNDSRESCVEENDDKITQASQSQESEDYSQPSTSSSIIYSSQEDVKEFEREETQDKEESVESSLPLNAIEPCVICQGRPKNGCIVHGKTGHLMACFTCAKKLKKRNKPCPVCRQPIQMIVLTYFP

[4] = target: T2, Protein cereblon/Eukaryotic peptide chain release factor GTP-binding subunit ERF3A/DNA damage-binding protein 1/Cullin-4A (Homo sapiens) (UniProt Q96SW2+Q16531+Q13619+P15170); assay: Protac activity at GSPT1/CUL4/DDB1/CRBN in human RS4:11 cells expressing wild type p53 assessed as decrease in GSPT1 protein level at 10 nM by Western blot analysis; assay type: cell-based; details: TDE = time-dependent effect
T2 sequence (P15170 whole entry, looked up): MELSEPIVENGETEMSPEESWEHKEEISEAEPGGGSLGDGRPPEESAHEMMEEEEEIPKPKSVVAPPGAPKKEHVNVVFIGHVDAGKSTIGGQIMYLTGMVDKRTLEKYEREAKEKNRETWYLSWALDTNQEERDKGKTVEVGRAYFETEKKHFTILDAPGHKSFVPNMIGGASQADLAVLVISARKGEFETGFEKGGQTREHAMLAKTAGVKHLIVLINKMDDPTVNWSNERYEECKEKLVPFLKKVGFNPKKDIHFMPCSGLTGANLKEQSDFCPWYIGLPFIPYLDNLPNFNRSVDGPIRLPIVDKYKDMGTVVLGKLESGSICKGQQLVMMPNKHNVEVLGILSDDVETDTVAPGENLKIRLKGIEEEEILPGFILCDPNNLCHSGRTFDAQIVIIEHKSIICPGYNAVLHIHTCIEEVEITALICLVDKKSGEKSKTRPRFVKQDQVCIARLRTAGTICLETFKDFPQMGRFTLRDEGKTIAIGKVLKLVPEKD
T2 sequence (Q13619 whole entry, looked up): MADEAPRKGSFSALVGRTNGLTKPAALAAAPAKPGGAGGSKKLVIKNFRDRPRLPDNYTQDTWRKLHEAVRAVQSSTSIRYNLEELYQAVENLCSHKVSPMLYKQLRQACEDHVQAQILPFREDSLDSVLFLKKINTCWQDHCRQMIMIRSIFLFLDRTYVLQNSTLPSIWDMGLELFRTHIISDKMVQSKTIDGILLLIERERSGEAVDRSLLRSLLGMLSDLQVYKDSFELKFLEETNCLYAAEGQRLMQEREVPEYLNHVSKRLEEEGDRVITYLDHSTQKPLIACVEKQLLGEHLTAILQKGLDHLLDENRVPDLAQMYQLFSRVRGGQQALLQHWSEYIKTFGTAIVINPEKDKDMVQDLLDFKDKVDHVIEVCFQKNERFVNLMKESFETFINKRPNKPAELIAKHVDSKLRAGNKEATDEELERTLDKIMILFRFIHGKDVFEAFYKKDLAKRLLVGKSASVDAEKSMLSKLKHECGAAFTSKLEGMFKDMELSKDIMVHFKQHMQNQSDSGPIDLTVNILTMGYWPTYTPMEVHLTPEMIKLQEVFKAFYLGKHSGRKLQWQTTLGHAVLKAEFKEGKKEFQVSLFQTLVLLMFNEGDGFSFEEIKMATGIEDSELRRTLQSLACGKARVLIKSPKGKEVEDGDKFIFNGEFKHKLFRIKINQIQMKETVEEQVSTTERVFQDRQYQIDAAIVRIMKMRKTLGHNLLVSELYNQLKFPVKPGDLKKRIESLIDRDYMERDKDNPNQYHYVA
T2 sequence (Q16531 whole entry, looked up): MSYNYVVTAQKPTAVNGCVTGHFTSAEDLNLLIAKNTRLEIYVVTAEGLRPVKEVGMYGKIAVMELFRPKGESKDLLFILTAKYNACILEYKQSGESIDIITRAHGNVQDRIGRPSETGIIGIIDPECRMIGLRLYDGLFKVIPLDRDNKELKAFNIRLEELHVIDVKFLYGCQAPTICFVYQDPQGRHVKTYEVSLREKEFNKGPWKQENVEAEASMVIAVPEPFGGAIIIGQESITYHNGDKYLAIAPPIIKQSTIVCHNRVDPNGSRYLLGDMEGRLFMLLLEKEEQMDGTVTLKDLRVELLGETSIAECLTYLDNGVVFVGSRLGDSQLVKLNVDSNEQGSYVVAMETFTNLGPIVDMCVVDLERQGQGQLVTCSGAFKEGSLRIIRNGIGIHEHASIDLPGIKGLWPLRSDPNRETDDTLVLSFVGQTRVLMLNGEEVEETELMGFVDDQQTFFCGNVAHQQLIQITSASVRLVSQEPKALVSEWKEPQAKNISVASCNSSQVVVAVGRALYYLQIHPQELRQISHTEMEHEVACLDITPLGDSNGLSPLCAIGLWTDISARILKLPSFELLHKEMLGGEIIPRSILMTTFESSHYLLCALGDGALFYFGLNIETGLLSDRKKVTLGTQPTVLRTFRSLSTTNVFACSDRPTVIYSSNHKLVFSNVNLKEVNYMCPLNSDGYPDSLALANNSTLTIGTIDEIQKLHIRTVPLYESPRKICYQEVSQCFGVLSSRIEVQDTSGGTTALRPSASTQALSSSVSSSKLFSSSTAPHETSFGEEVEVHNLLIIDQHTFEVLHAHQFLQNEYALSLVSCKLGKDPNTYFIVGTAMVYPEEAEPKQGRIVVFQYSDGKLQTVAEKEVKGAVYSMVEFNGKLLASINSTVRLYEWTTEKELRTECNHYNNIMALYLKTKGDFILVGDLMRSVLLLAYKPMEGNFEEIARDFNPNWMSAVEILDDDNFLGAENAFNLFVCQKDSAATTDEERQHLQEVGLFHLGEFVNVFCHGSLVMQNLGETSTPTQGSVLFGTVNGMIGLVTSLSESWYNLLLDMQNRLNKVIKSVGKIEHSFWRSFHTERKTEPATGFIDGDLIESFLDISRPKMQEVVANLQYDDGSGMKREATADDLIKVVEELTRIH
T2 sequence (Q96SW2 whole entry, looked up): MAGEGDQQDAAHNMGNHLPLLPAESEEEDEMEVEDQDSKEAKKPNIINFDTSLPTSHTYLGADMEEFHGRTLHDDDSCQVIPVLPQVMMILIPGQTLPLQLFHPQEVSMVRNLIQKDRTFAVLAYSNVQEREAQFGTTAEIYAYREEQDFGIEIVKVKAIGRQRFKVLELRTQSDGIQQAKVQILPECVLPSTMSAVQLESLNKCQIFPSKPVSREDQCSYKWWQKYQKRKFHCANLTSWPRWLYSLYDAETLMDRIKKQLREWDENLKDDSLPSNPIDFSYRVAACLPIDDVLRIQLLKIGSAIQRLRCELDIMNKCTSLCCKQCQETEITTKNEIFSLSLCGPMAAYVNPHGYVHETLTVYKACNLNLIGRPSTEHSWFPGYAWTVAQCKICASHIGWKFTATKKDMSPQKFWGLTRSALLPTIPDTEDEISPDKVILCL
Procedure, shortened: (§3)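 RS4;11 (wild-type p53) or RS4;11/IRMI-2 (MDM2 inhibitor-resistant derivative, mutant p53) cells kept in RPMI 1640 with 10% FBS at 37 °C, 5% CO₂. 2×10^6 cells/well treated at the indicated concentrations and times, then lysed in ice-cold lysis buffer with protease inhibitor. GSPT1 detected by Western blot with a specific antibody.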

[5] = target: Eukaryotic peptide chain release factor GTP-binding subunit ERF3A (Homo sapiens, UniProt P15170); assay: Induction of GSPT1 degradation in human RS4:11 cells at 0.1 uM pretreated with proteasome inhibitor PR-171 followed by compound treatment after 2 hrs by Western blot analysis
Chain of Eukaryotic peptide chain release factor GTP-binding subunit ERF3A (P15170 whole entry): as the sequence (P15170 whole entry, looked up) above

[6] = target: T2, Protein cereblon/Eukaryotic peptide chain release factor GTP-binding subunit ERF3A/DNA damage-binding protein 1/Cullin-4A (Homo sapiens); assay: Protac activity at GSPT1/CUL4/DDB1/CRBN in human RS4:11 cells expressing wild type p53 assessed as decrease in GSPT1 protein level after 2 hrs by Western blot analysis; assay type: cell-based; procedure, shortened: as §3
[7] = target: T1, E3 ubiquitin-protein ligase Mdm2; assay: Induction of MDM2 degradation in human RS4:11/IRMI-2 cells harboring p53 hotspot mutation Y236H/R249G assessed as downregulation of MDM2 at 1 to 30 nM after 2 hrs by Western blot analysis; assay type: cell-based
Procedure, shortened: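 RS4;11/IRMI-2 cells are an MDM2 inhibitor-resistant line derived from RS4;11, with p53 mutations confirmed by sequencing. 2×10^6 cells/well were treated 2 h at the indicated concentrations. MDM2 protein was probed by Western blot after lysis in ice-cold buffer with protease inhibitor.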
Target sequence in this assay (Q00987 whole entry, looked up, the tested form may be a part): as the sequence (Q00987 whole entry, the tested form may be a part) above

[8] = Antiproliferative activity against human RS4:11/IRMI-2 cells harboring p53 hotspot mutation Y236H/R249G assessed as MDM2-independent cell growth inhibition after 4 days by WST-8 assay; assay type: functional, cell-based; details: RS4-11, 96 h; procedure, shortened: as §1
MDA-MB-231 [9] = assay: Antiproliferative activity against human MDA-MB-231 cells assessed as cell growth inhibition after 4 days in presence of control siRNA for 2 days followed by compound treatment by WST-8 assay; assay type: functional, cell-based; procedure, shortened: as §2
[10] = target: T2, Protein cereblon/Eukaryotic peptide chain release factor GTP-binding subunit ERF3A/DNA damage-binding protein 1/Cullin-4A (Homo sapiens); assay: Protac activity at GSPT1/CUL4/DDB1/CRBN in human RS4:11/IRMI-2 cells harboring p53 hotspot mutation Y236H/R249G assessed as effect on GSPT1 mRNA level after 3 hrs by qRT-PCR analysis; assay type: cell-based
[11] = target: T1, E3 ubiquitin-protein ligase Mdm2; assay: Induction of MDM2 degradation in human RS4:11 cells assessed as downregulation of MDM2 at 1 to 30 nM after 2 hrs by Western blot analysis; assay type: cell-based
Procedure, shortened: (§4)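 Western blots of MDM2 and p53 protein were run on RS4;11 cells (wild-type p53) in RPMI 1640 with 10% FBS. 2×10^6 cells/well were treated at the indicated concentrations for 1 h or 2 h. Lysis was in ice-cold buffer with protease inhibitor, followed by probing with specific antibodies.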
Target sequence in this assay (Q00987 whole entry, looked up, the tested form may be a part): as the sequence (Q00987 whole entry, the tested form may be a part) above

[12] = target: T3, Protein cereblon/Eukaryotic peptide chain release factor GTP-binding subunit ERF3A (Homo sapiens) (UniProt Q96SW2+P15170); assay: Inhibition of cereblon binding with GSPT1 human MDA-MB-468 cells assessed as decrease in GSPT1 degradation at 0.1 uM after 2 hrs in presence of 30 uM lenalidomide by Western blot analysis; assay type: cell-based
T3 sequence (P15170 whole entry, looked up): as the sequence (P15170 whole entry, looked up) above
T3 sequence (Q96SW2 whole entry, looked up): as the sequence (Q96SW2 whole entry, looked up) above
Procedure, shortened: (§5)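 MDA-MB-231 or MDA-MB-468 cells were treated 2 h with or without 30 μM lenalidomide to block cereblon binding. GSPT1 protein level was then assessed by Western blotting.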

[13] = target: T2, Protein cereblon/Eukaryotic peptide chain release factor GTP-binding subunit ERF3A/DNA damage-binding protein 1/Cullin-4A (Homo sapiens); assay: Protac activity at GSPT1/CUL4/DDB1/CRBN in human RS4:11 cells expressing wild type p53 assessed as decrease in GSPT1 protein level by measuring fold change of protein level before and after treatment at 0.1 uM measured after 3 hrs relative to control
[14] = target: T1, E3 ubiquitin-protein ligase Mdm2; assay: Induction of MDM2 degradation in human RS4:11 cells assessed as upregulation of p53 at 1 to 30 nM after 2 hrs by Western blot analysis; assay type: cell-based; procedure, shortened: as §4
Target sequence in this assay (Q00987 whole entry, looked up, the tested form may be a part): as the sequence (Q00987 whole entry, the tested form may be a part) above

[15] = target: T3, Protein cereblon/Eukaryotic peptide chain release factor GTP-binding subunit ERF3A (Homo sapiens); assay: Inhibition of cereblon binding with GSPT1 in human MDA-MB-231 cells assessed as decrease in GSPT1 degradation at 0.1 uM after 2 hrs in presence of 30 uM lenalidomide by Western blot analysis; assay type: cell-based; procedure, shortened: as §5
[16] = target: T2, Protein cereblon/Eukaryotic peptide chain release factor GTP-binding subunit ERF3A/DNA damage-binding protein 1/Cullin-4A (Homo sapiens); assay: Protac activity at GSPT1/CUL4/DDB1/CRBN in human RS4:11/IRMI-2 cells harboring p53 hotspot mutation Y236H/R249G assessed as decrease in GSPT1 protein level by measuring fold change of protein level before and after treatment at 0.1 uM measured after 3 hrs relative to control
RS4-11 [17] = assay: Antiproliferative activity against human RS4:11 cells expressing wild type p53 assessed as cell growth inhibition after 4 days by WST-8 assay; assay type: functional, cell-based; details: RS4-11, 96 h; procedure, shortened: as §1
MDA-MB-231 [18] = assay: Antiproliferative activity against human MDA-MB-231 cells harboring mutant p53 assessed as cell growth inhibition after 4 days by WST-8 assay; assay type: functional, cell-based; details: MDA-MB-231, 96 h; procedure, shortened: as §1
MDA-MB-468 [19] = assay: Antiproliferative activity against human MDA-MB-468 cells transfected with MDM2 siRNA assessed as cell growth inhibition after 4 days by WST-8 assay; assay type: functional, cell-based; details: MDA-MB-468, 96 h; procedure, shortened: as §2

`O=C1CCC(N2Cc3c(CCCCCNC(=O)[C@@H]4NC5(CCCCC5)[C@@]5(C(=O)Nc6cc(Cl)ccc65)[C@H]4c4cccc(Cl)c4F)cccc3C2=O)C(=O)N1` (some centres undefined) showed a pIC50 (RS4-11 [1]) of 9.77, a pIC50 (MDA-MB-468 [2]) of 7.51 and a pIC50 [3] of 7.17. For the same compound, the Activity [4] was “Tde”, the Activity [5] was “inactive” and the Activity [6] was “Active”. The Activity [7] was “Active”, the pIC50 [8] was 8.59 and the pIC50 (MDA-MB-231 [9]) was 7.54. For the same compound, the Activity [10] was “inactive”, the Activity [11] was “Active” and the inhibition [12] was “Active”. The fold change [13] was 5.3, the Activity [14] was “inactive” and the inhibition [15] was “Active”. For the same compound, the fold change [16] was 3.7, the pIC50 (RS4-11 [17]) was 8.46 and the pIC50 (MDA-MB-231 [18]) was 7.40. For the same compound, the pIC50 (MDA-MB-468 [19]) was 7.70.
